Legend:
[1] = system: Aspergillus fumigatus; test: In vitro antifungal activity against Aspergillus fumigatus; format: functional
In short: (§1)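 Fungal growth-inhibition screen (Godefroi method) against dermatophytes, yeasts, moulds and other fungi. The value is the lowest concentration (µg/mL) giving total inhibition of growth, tested up to 100 µg/mL.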

[2] = In vivo activity against microsporosis guinea pig, measured as the ratio of animals cured/animals infected (C/I) at dose 1.25 mg/kg; C/I = 0/6; format: functional
[3] = In vitro antifungal activity against Mucor sp; format: functional; in short: as §1
[4] = system: Trichophyton benhamiae; test: In vitro antifungal activity against Trichophyton mentagrophytes; format: functional, Arthroderma benhamiae; in short: as §1
[5] = system: Phialophora verrucosa; test: In vitro antifungal activity against Phialophora verrucosa; format: functional; in short: as §1
[6] = system: Microsporum canis; test: In vitro antifungal activity against Microsporum canis; format: functional; in short: as §1
[7] = system: Candida albicans; test: In vitro antifungal activity against Candida albicans; format: functional; in short: as §1
[8] = In vivo activity against microsporosis guinea pig, measured as the ratio of animals cured/animals infected (C/I) at dose 10 mg/kg; C/I = 5/6; format: functional
[9] = In vivo activity against microsporosis guinea pig, measured as the ratio of animals cured/animals infected (C/I) at dose 2.5 mg/kg; C/I = 1/6; format: functional
[10] = system: Candida tropicalis; test: In vitro antifungal activity against Candida tropicalis; format: functional; in short: as §1
[11] = system: Cryptococcus neoformans; test: In vitro antifungal activity against Cryptococcus neoformans; format: functional; in short: as §1
[12] = system: Sporothrix schenckii; test: In vitro antifungal activity against Sporothrix schenck ii; format: functional; in short: as §1
[13] = In vivo activity against vaginal candidoses in rats, measured as the ratio of animals cured/animals infected (C/I) at dose 2.5 mg/kg; C/I = 1/6; format: functional
[14] = system: Trichophyton rubrum; test: In vitro antifungal activity against Trichophyton rubrum; format: functional; in short: as §1
[15] = system: Saprolegnia; test: In vitro antifungal activity against Saprolegnia sp; format: functional; in short: as §1
[16] = In vivo activity against microsporosis guinea pig, measured as the ratio of animals cured/animals infected (C/I) at dose 1.25 mg/kg; C/I = 0/8; format: functional
[17] = In vivo activity against vaginal candidoses in rats, measured as the ratio of animals cured/animals infected (C/I) at dose 0.63 mg/kg; C/I = 4/12; format: functional
[18] = In vivo activity against microsporosis guinea pig, measured as the ratio of animals cured/animals infected (C/I) at dose 2.5 mg/kg; C/I = 3/10; format: functional
[19] = system: Rattus norvegicus; test: In vivo activity against vaginal candidoses in rats, measured as the ratio of animals cured/animals infected (C/I) at dose 1.25 mg/kg; C/I = 16/18; format: functional
[20] = In vivo activity against vaginal candidoses in rats, measured as the ratio of animals cured/animals infected (C/I) at dose 2.5 mg/kg; C/I = 13/15; format: functional
[21] = In vivo activity against microsporosis guinea pig, measured as the ratio of animals cured/animals infected (C/I) at dose 10 mg/kg; C/I = 4/8; format: functional
[22] = In vivo activity against vaginal candidoses in rats, measured as the ratio of animals cured/animals infected (C/I) at dose 10 mg/kg; C/I = 10/12; format: functional
[23] = In vivo activity against microsporosis guinea pig, measured as the ratio of animals cured/animals infected (C/I) at dose 10 mg/kg; 1/2; format: functional
[24] = In vivo activity against microsporosis guinea pig, measured as the ratio of animals cured/animals infected (C/I) at dose 2.5 mg/kg; 0/2; format: functional
[25] = In vivo activity against vaginal candidoses in rats, measured as the ratio of animals cured/animals infected (C/I) at dose 2.5 mg/kg; 0/2; format: functional
[26] = In vivo activity against vaginal candidoses in rats, measured as the ratio of animals cured/animals infected (C/I) at dose 2.5 mg/kg; C/I = 0/2; format: functional
[27] = In vivo activity against microsporosis guinea pig, measured as the ratio of animals cured/animals infected (C/I) at dose 2.5 mg/kg; C/I = 0/2; format: functional
[28] = In vivo activity against microsporosis guinea pig, measured as the ratio of animals cured/animals infected (C/I) at dose 10 mg/kg; C/I = 2/4; format: functional
[29] = In vivo activity against microsporosis guinea pig, measured as the ratio of animals cured/animals infected (C/I) at dose 1.25 mg/kg; C/I = 12/15; format: functional
[30] = system: Rattus norvegicus; test: In vivo activity against vaginal candidoses in rats, measured as the ratio of animals cured/animals infected (C/I) at dose 1.25 mg/kg; C/I = 13/33; format: functional
[31] = In vivo activity against vaginal candidoses in rats, measured as the ratio of animals cured/animals infected (C/I) at dose 10 mg/kg; C/I = 12/12; format: functional
[32] = In vivo activity against vaginal candidoses in rats, measured as the ratio of animals cured/animals infected (C/I) at dose 2.5 mg/kg; C/I = 29/34; format: functional
[33] = In vivo activity against microsporosis guinea pig, measured as the ratio of animals cured/animals infected (C/I) at dose 2.5 mg/kg; C/I = 11/12; format: functional
[34] = In vivo activity against microsporosis guinea pig, measured as the ratio of animals cured/animals infected (C/I) at dose 10 mg/kg; C/I = 6/6; format: functional
[35] = In vivo activity against vaginal candidoses in rats, measured as the ratio of animals cured/animals infected (C/I) at dose 0.63 mg/kg; C/I = 7/40; format: functional
[36] = In vivo activity against vaginal candidoses in rats, measured as the ratio of animals cured/animals infected (C/I) at dose 0.63 mg/kg; C/I = 4/11; format: functional
[37] = In vivo activity against microsporosis guinea pig, measured as the ratio of animals cured/animals infected (C/I) at dose 2.5 mg/kg; C/I = 0/8; format: functional
[38] = In vivo activity against vaginal candidoses in rats, measured as the ratio of animals cured/animals infected (C/I) at dose 1.25 mg/kg; C/I = 6/6; format: functional
[39] = In vivo activity against vaginal candidoses in rats, measured as the ratio of animals cured/animals infected (C/I) at dose 2.5 mg/kg; C/I = 6/6; format: functional
[40] = In vivo activity against microsporosis guinea pig, measured as the ratio of animals cured/animals infected (C/I) at dose 10 mg/kg; C/I = 2/6; format: functional
[41] = In vivo activity against vaginal candidoses in rats, measured as the ratio of animals cured/animals infected (C/I) at dose 2.5 mg/kg; C/I = 4/11; format: functional
[42] = In vivo activity against vaginal candidoses in rats, measured as the ratio of animals cured/animals infected (C/I) at dose 10 mg/kg; C/I = 5/6; format: functional
[43] = In vivo activity against vaginal candidoses in rats, measured as the ratio of animals cured/animals infected (C/I) at dose 0.63 mg/kg; C/I = 0/4; format: functional
[44] = system: Rattus norvegicus; test: In vivo activity against vaginal candidoses in rats, measured as the ratio of animals cured/animals infected (C/I) at dose 1.25 mg/kg; C/I = 3/12; format: functional
[45] = In vivo activity against microsporosis guinea pig, measured as the ratio of animals cured/animals infected (C/I) at dose 2.5 mg/kg; C/I = 2/6; format: functional
[46] = In vivo activity against microsporosis guinea pig, measured as the ratio of animals cured/animals infected (C/I) at dose 10 mg/kg; C/I = 4/4; format: functional

Cc1nn(C(C)C)c(=O)n1-c1ccc(N2CCN(c3ccc(OC[C@@H]4COC(Cn5ccnc5)(c5ccc(Cl)cc5Cl)O4)cc3)CC2)cc1 (some centres undefined)
Inhibition [1]: >100 µg/mL
C/I ratio [2]: 0
Inhibition [3]: >100 µg/mL
Inhibition [4]: 100 µg/mL
Inhibition [5]: >100 µg/mL
Inhibition [6]: >100 µg/mL
Inhibition [7]: 100 µg/mL
C/I ratio [8]: 0.833
C/I ratio [9]: 1
Inhibition [10]: 1 µg/mL
Inhibition [11]: >100 µg/mL
Inhibition [12]: >100 µg/mL
C/I ratio [13]: 1
Inhibition [14]: >100 µg/mL
Inhibition [15]: >100 µg/mL

CCn1ncn(-c2ccc(N3CCN(c4ccc(OC[C@@H]5COC(Cn6cncn6)(c6ccc(Cl)cc6Cl)O5)cc4)CC3)cc2)c1=O (some centres undefined)
Inhibition [1]: >100 µg/mL
Inhibition [3]: >100 µg/mL
C/I ratio [16]: 0
Inhibition [4]: 1 µg/mL
Inhibition [5]: >100 µg/mL
Inhibition [6]: >100 µg/mL
Inhibition [7]: 100 µg/mL
C/I ratio [17]: 4
C/I ratio [18]: 0.3
C/I ratio [19]: 16
C/I ratio [20]: 0.867
Inhibition [10]: 1 µg/mL
Inhibition [11]: 10 µg/mL
C/I ratio [21]: 0.5
Inhibition [12]: >100 µg/mL
C/I ratio [22]: 0.833
Inhibition [14]: 1 µg/mL
Inhibition [15]: >100 µg/mL

C=CCn1ncn(-c2ccc(N3CCN(c4ccc(OC[C@@H]5COC(Cn6ccnc6)(c6ccc(Cl)cc6Cl)O5)cc4)CC3)cc2)c1=O (some centres undefined)
C/I ratio [23]: 1
Lowest level of total inhibition [6]: > 100 µg/mL
C/I ratio [24]: 0
C/I ratio [25]: 0

CC(C)n1ncn(-c2ccc(N3CCN(c4ccc(OC[C@@H]5COC(Cn6ccnc6)(c6ccc(Cl)cc6Cl)O5)cc4)CC3)cc2)c1=O (some centres undefined)
Inhibition [1]: >100 µg/mL
Inhibition [3]: >100 µg/mL
Inhibition [4]: 100 µg/mL
Inhibition [5]: >100 µg/mL
Inhibition [6]: >100 µg/mL
Inhibition [7]: 100 µg/mL
C/I ratio [26]: 0
Inhibition [10]: 100 µg/mL
Inhibition [11]: >100 µg/mL
Inhibition [12]: >100 µg/mL
C/I ratio [27]: 0
C/I ratio [28]: 0.5
Inhibition [14]: 100 µg/mL
Inhibition [15]: >100 µg/mL

CCC(C)n1ncn(-c2ccc(N3CCN(c4ccc(OC[C@@H]5COC(Cn6cncn6)(c6ccc(Cl)cc6Cl)O5)cc4)CC3)cc2)c1=O (some centres undefined)
Inhibition [1]: >100 µg/mL
C/I ratio [29]: 0.8
Inhibition [3]: >100 µg/mL
Inhibition [4]: 10 µg/mL
Inhibition [5]: >100 µg/mL
Inhibition [6]: >100 µg/mL
Inhibition [7]: >100 µg/mL
C/I ratio [30]: 0.394
C/I ratio [31]: 1
C/I ratio [32]: 0.853
Inhibition [10]: 100 µg/mL
Inhibition [11]: 100 µg/mL
C/I ratio [33]: 11
C/I ratio [34]: 1
Inhibition [12]: >100 µg/mL
C/I ratio [35]: 0.175
Inhibition [14]: 10 µg/mL
Inhibition [15]: >100 µg/mL

Cc1nn(CC(C)C)c(=O)n1-c1ccc(N2CCN(c3ccc(OC[C@@H]4COC(Cn5cncn5)(c5ccc(Cl)cc5Cl)O4)cc3)CC2)cc1 (some centres undefined)
Inhibition [1]: >100 µg/mL
Inhibition [3]: > 100 µg/mL
C/I ratio [16]: 0
C/I ratio [36]: 0.364
Inhibition [4]: 10 µg/mL
Inhibition [5]: >100 µg/mL
Inhibition [6]: >100 µg/mL
Inhibition [7]: 100 µg/mL
C/I ratio [37]: 0
C/I ratio [38]: 1
Inhibition [10]: 1 µg/mL
Inhibition [11]: 100 µg/mL
C/I ratio [39]: 1
Inhibition [12]: >100 µg/mL
C/I ratio [40]: 0.333
Inhibition [14]: >100 µg/mL
Inhibition [15]: >100 µg/mL

Cn1ncn(-c2ccc(N3CCN(c4ccc(OC[C@@H]5COC(Cn6ccnc6)(c6ccc(Cl)cc6Cl)O5)cc4)CC3)cc2)c1=O (some centres undefined)
Inhibition [1]: 100 µg/mL
C/I ratio [2]: 0
C/I ratio [41]: 0.364
Inhibition [3]: >100 µg/mL
Inhibition [4]: 1 µg/mL
Inhibition [5]: >100 µg/mL
Inhibition [6]: >100 µg/mL
C/I ratio [42]: 0.833
Inhibition [7]: >100 µg/mL
C/I ratio [43]: 0
C/I ratio [44]: 0.25
Inhibition [10]: 1 µg/mL
Inhibition [11]: 1 µg/mL
Inhibition [12]: >100 µg/mL
C/I ratio [45]: 0.333
Inhibition [14]: 1 µg/mL
Inhibition [15]: 100 µg/mL
C/I ratio [46]: 1

— ChEMBL document CHEMBL1122688, “Antimycotic azoles. 7. Synthesis and antifungal properties of a series of novel triazol-3-ones” (1984)
